PostGolgi ctrl: yeast control strain growth, post-Golgi counter-screen | inhibition, % at 10 µM | 5% of 98,000 active | efflux-deficient yeast background strain, growth absorbance A615, 16 h
D1 mod: allosteric modulators of human D1 dopamine receptor | P21728 | HEK293 D1, CRE-luciferase, dopamine EC30 potentiation; actives deviate in either direction | B-score at 10 µM | 5.9% of 58,000 active | AID 641;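 active = luminescence count or its row- and column-corrected plate score outside the 99.7% band of the plate's sample wells, on either side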
DAT uptake mod: modulates human dopamine transporter uptake under cocaine; Q01959; LLC-PK1 hDAT cells, [14C]-dopamine uptake with cocaine IC80; actives deviate in either direction; B-score at 10 µM; 1.3% of 110,000 active; AID 449768;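 active = Z score or B-score, a plate-position-corrected score, falls beyond the plate's 99.7% confidence bounds, in either direction; inactive = both scores lie inside the 99.7% bounds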;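 note: scored against the spread of the other compound wells on the same plate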
Target sequence (Q01959 whole entry, looked up): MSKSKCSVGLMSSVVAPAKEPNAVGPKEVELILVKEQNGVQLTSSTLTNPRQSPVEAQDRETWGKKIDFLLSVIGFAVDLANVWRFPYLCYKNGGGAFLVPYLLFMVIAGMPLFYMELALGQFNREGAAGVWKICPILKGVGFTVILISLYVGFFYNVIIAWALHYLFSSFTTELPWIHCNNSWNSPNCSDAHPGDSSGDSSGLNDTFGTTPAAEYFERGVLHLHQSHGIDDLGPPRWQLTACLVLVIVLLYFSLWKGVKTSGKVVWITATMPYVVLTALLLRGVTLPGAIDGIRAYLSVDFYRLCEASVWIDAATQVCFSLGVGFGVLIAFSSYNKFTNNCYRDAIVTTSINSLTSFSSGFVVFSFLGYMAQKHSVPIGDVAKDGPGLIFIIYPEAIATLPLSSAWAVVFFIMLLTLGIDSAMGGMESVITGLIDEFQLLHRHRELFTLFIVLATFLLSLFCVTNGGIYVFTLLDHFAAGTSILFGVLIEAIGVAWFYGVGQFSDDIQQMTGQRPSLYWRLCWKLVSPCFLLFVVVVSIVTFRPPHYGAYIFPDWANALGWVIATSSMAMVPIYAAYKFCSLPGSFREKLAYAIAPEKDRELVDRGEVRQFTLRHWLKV
Ecoli WT expand: E. coli BW25113 growth inhibition, expanded screen | OD600 absorbance | growth inhibition, % at 100 µM | 0.15% of 98,000 active | AID 710;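 active = growth inhibition above about 50% at one test dose, limit read from the data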;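 note: growth measured after 20 h incubation at 37 °C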
PostGolgi yeast: growth inhibition of a yeast mutant, post-Golgi transport screen; post-Golgi transport phenotypic cell assay; inhibition, % at 10 µM; 0.9% of 98,000 active; AID 739;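 note: yeast cells grown in 1536-well plates; yeast grown about 18 h at 30C before absorbance read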
Ecoli tolC: E. coli tolC mutant growth inhibition | 2.2% of 65,000 active | growth inhibition, % at 10 µM (by protocol) | E. coli BW25113 tolC mutant growth, OD615 | AID 573;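 active = growth inhibition at or above a cutoff equal to the mean over every tested compound plus 3 SD, cut at about 60% in these data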;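 note: growth measured after 20 h incubation at 37 °C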
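Test system – E. coli BW25113 ΔtolC::kan, tolC deletion mutant strain · Detection – OD at 615 nm · Buffer or medium – LB with kanamycin 50 µg/mL · Times – 20 h compound exposure of bacteria at 37 °C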
Numbers without * were called inactive; · = not tested or not shown. In the library only some 9.3% were active in any assay of this set; here they are far more common. Cut-off read from the data, not from the text of the source, unless noted: active = inhibition above about 30%; inactive = the rest.

SMILES	PostGolgi ctrl	D1 mod	DAT uptake mod	Ecoli WT expand	PostGolgi yeast	Ecoli tolC
Cc1sc(NC(=O)CSc2nnc(-c3ccccc3)o2)c(C#N)c1C	46*	0.27	-0.31	-2	0	7
CC(C)(C)C1CCc2c(sc(NC(=O)C3CCCO3)c2C(N)=O)C1 (stereo not drawn)	60*	·	2.3	8	4	·
COc1ccccc1N1CCN(C(=O)c2ccccc2Oc2ccccc2)CC1	8	0.89	0.017	3	0	15
Clc1ccc(CNc2nnnn2-c2ccccc2)c(Cl)c1	21	·	0.12	3	-8	·
Cc1cccc(N2CCN(c3nc4ccccc4n4cnnc34)CC2)c1C	37*	0.48	-0.69	2	0	20
CCC(C)(C)n1nnnc1CN1CCc2ccccc21	11	·	-0.15	2	-4	·
Nc1c(N2CCOCC2)cc(Cl)c2nonc12	7	-4.8*	0.058	5	4	-3
COC(=O)c1nc2cc(C)ccn2c1F	49*	0.024	-1.4	8	-14	-10
CC1CCCCN1C(=O)Cc1ccc(F)cc1 (stereo not drawn)	19	0.51	-8*	8	-5	3
CCN(CC)S(=O)(=O)c1ccc(N2CCOCC2)c(NC(=O)C(=O)c2c(-c3ccccc3)cc3ccccn23)c1	98*	·	1.5	-14	72*	·
CC(=O)c1ccc(N2CCN(c3ncc(C(F)(F)F)cc3Cl)CC2)cc1	19	·	-1	-8	0	·
CCN(CC)c1ccc(NC(=O)c2cccnc2)cc1	-5	·	0.15	8	3	·
O=C1CC(c2ccco2)CC(O)=C1C=Nc1cc(Cl)ccc1O (stereo not drawn)	10	·	-8.5*	1	20	-6
C=CC[C@]12CC=CC(=O)[C@@]1(O)O[C@H](c1ccc(OC)c(OC)c1)[C@H]2C	·	·	0.2	·	·	·
COC(=O)Nc1ccc(=O)n(Cc2c(Cl)cccc2Cl)c1	6	·	-0.48	-1	8	·
CN(Cc1nc(-c2cccnc2)no1)S(=O)(=O)c1ccc(Br)cc1	8	0.13	1.6	5	-4	3
Cc1ccc(-c2cn3nc(C)c(C)nc3n2)cc1	30	-8.5*	-0.035	-12	1	-20
Cn1c(=O)c(C(=O)CSc2nncs2)c(N)n(Cc2ccccc2)c1=O	17	1.6	0.41	-6	6	7
Cc1cccc(N(CC(=O)NC2CCCC2)C(=O)CCCC(=O)Nc2ccccn2)c1	9	0.087	0.82	0	-7	-9
CCc1nnc(NC2=NCCC2)s1	33*	-1.2	-0.024	2	7	3
O=C(Nc1ccccc1C(=O)OCc1nnc(-c2ccccc2)o1)c1ccco1	48*	1.9	2.3	-11	-1	6
CC(=O)NC1(C(F)(F)F)C(=O)NC(C)=C1C#N (stereo not drawn)	5	·	0.05	0	5	-6
COc1cccc(NC(=O)CSCc2n[nH]c(=O)[nH]2)c1	4	0.93	-1.1	3	-2	-10
N#Cc1c(-c2ccccc2)ccnc1Oc1ccccc1	8	·	0.56	-7	-6	·
COc1ccccc1-c1cc(C(=O)N/N=C/c2ccc(C)s2)c2ccccc2n1	92*	·	·	-13	10	·
SMILES	PostGolgi ctrl	D1 mod	DAT uptake mod	Ecoli WT expand	PostGolgi yeast	Ecoli tolC
Cc1cc(C)n(S(=O)(=O)c2cccc(Cl)c2Cl)n1	·	0.11	-0.89	·	·	7
O=C(NC1CC2CCC1C2)C1COc2ccccc2O1 (stereo not drawn)	31*	2.5	1.2	3	0	0
c1ccc(-c2nc(NCc3cccnc3)c3oc4ccccc4c3n2)cc1	55*	-0.91	1.2	-10	17	13
Cn1c(CCNC(=O)c2ccco2)nc2cc(NS(=O)(=O)c3ccc(Cl)cc3)ccc21	2	-0.39	1	-6	-6	18
CCOC(=O)c1sc(Nc2ccc(C)cc2C)nc1C	52*	·	0.28	10	4	·
CCC(C)N1CC(C(=O)NC2CCCCC2)CC1=O (stereo not drawn)	33*	0.67	-1.5	2	3	-20
O=C(Nc1ccc(OC(=O)c2ccco2)cc1)c1ccco1	0	0.071	-1.2	-5	-1	8
COc1ccc(C(C)(C)C)cc1NC(=O)Nc1ccc2c(c1)OCO2	71*	-1.1	·	-4	5	65*
COc1ccc(N(CC(=O)Nc2nc3ccc(C)cc3s2)S(=O)(=O)c2c(C)nn(C)c2C)cc1	32*	-0.16	0.93	-5	-1	60
